Test results published in ChEMBL document CHEMBL1125458, “3-O-alkylascorbic acids as free radical quenchers. 3. Protective effect on coronary occlusion-reperfusion induced arrhythmias in anesthetized rats” (1992).

Tests used:
Rattus norvegicus [1] = assay: Antiarrhythmic activity against anesthetized rats after intravenous administration; assay type: functional, Heart
Rattus norvegicus [2] = assay: Effect (10 mg/kg, po) on coronary reperfusion-induced arrhythmias was assessed in anesthetized rats.(Intervals of ventricular tachycardia (VT)+ventricular fibrillation (VF) within 600 s.; assay type: functional, Cardiac ventricle
Method in brief: (§1)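 Male Wistar rats (350–450 g) dosed orally 1 h before occlusion, then anesthetized with pentobarbital (60 mg/kg ip) and ventilated. LAD ligated 5 min, reperfused 10 min; VT plus VF durations summed within 600 s. Mean ± SE, n = 5–10; line 2 value is the minimum effective dose.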

Rattus norvegicus [3] = assay: Effect (0.3 mg/kg, iv) on coronary reperfusion-induced arrhythmias was assessed in anesthetized rats.(Intervals of ventricular tachycardia (VT)+ventricular fibrillation (VF) within 600 s.; assay type: functional, Cardiac ventricle
Cavia porcellus [4] = species: Cavia porcellus; assay: Inhibitory activity on atrial contractility in isolated Guinea pig right atrea at 0.003 mg/mL concentration; assay type: functional, Cardiac atrium
Method in brief: (§2)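 Right atria from male Hartley guinea pigs (450–550 g), loaded at 0.5 g, in Tyrode's solution at 37 °C gassed with 95% O2/5% CO2. Equilibrated at least 30 min until rate stable within 5 beats/min; spontaneous rate and contractile force recorded on polygraph after compound addition.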

Rattus norvegicus [5] = assay: Change in heart rate was measured at mg/kg dose(iv) in anesthetized rats; assay type: functional
Method in brief: (§3)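 Anesthetized male Wistar rats (pentobarbital 60 mg/kg ip); compound in saline/1% olive oil/1% Tween 80 given by femoral vein. Lead II ECG recorded and heart rate read by beat-to-beat tachograph for 10 min after dosing; change in beats/min, mean ± SE, n = 3–4.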

Rattus norvegicus [6] = assay: Antiarrhythmic activity against anesthetized rats after peroral administration; assay type: functional, Heart; method in brief: as §1
Cavia porcellus [7] = species: Cavia porcellus; assay: Inhibitory activity on atrial rate in isolated Guinea pig right atrea at 0.01 mg/mL concentration; assay type: functional, Cardiac atrium; method in brief: as §2
Cavia porcellus [8] = species: Cavia porcellus; assay: Inhibitory activity on atrial contractility in isolated Guinea pig right atrea at 0.03 mg/mL concentration; assay type: functional, Cardiac atrium; method in brief: as §2
Cavia porcellus [9] = species: Cavia porcellus; assay: Inhibitory activity on atrial rate in isolated Guinea pig right atrea at 0.03 mg/mL concentration; assay type: functional, Cardiac atrium; method in brief: as §2
Rattus norvegicus [10] = assay: inhibitory activity was tested against anesthetized rats at 10 mg/kg; assay type: functional
Rattus norvegicus [11] = species: Rattus norvegicus; assay: Inhibition of lipid peroxidation in rat liver microsomes.; assay type: functional; parameters: concentration or dose not given beside the values; settings: dose or concentration not given here
Method in brief: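 Wistar rat liver microsomes (2.0 mg protein) in 83.5 mM KCl, 37.2 mM Tris-HCl pH 7.4 with 1 mM ADP, 10 µM FeCl3, 0.02 mM NADPH; compound added in DMF, tested at 10^-5 M. 37 °C, 20 min. Malondialdehyde measured by thiobarbituric acid method, A532; % inhibition, mean ± SD, n = 3–6.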

Cavia porcellus [12] = species: Cavia porcellus; assay: Inhibitory activity on atrial rate in isolated Guinea pig right atrea at 0.003 mg/mL concentration; assay type: functional, Cardiac atrium; method in brief: as §2
Rattus norvegicus [13] = assay: Change in arterial blood pressure was measured at 0.3 mg/kg dose(iv) in anesthetized rats; assay type: functional, Artery
Method in brief: (§4)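 Male Wistar rats, pentobarbital 60 mg/kg ip, supine. Compound suspended in saline with 1% olive oil and 1% Tween 80, injected via femoral vein. Femoral arterial pressure monitored 10 min after injection; change in mmHg, mean ± SE, n = 3–4.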

Cavia porcellus [14] = species: Cavia porcellus; assay: Inhibitory activity on atrial contractility in isolated Guinea pig right atrea at 0.01 mg/mL concentration; assay type: functional, Cardiac atrium; method in brief: as §2
Rattus norvegicus [15] = assay: Effect (30 mg/kg, iv) on coronary reperfusion-induced arrhythmias was assessed in anesthetized rats.(Intervals of ventricular tachycardia (VT)+ventricular fibrillation (VF) within 600 s.; assay type: functional, Cardiac ventricle
Rattus norvegicus [16] = assay: Effect (1 mg/kg, iv) on coronary reperfusion-induced arrhythmias was assessed in anesthetized rats.(Intervals of ventricular tachycardia (VT)+ventricular fibrillation (VF) within 600 s; assay type: functional, Cardiac ventricle
Rattus norvegicus [17] = species: Rattus norvegicus; assay: Inhibitory effect on production of active oxygen species by rat peritoneal exudate macrophages; assay type: functional; parameters: concentration or dose not given beside the values
Method in brief: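 Peritoneal exudate macrophages harvested 3 days after ip liquid paraffin (male Wistar rats), >90% viable. Assay: 125 mM sodium phosphate pH 6.5, 0.08 mM EDTA, 1.2 U LDH, 0.32 mM NADH, (2–3) × 10^6 cells, compound in DMF, 1 × 10^-4 M. Started with NADH.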

Rattus norvegicus [18] = assay: Effect (10 mg/kg, iv) on coronary reperfusion-induced arrhythmias was assessed in anesthetized rats.(Intervals of ventricular tachycardia (VT)+ventricular fibrillation (VF) within 600 s; assay type: functional, Cardiac ventricle
Cavia porcellus [19] = species: Cavia porcellus; assay: Inhibitory activity against atrial contractility in isolated Guinea pig right atrea at 0.1 mg/mL concentration; assay type: functional, Cardiac atrium; method in brief: as §2
Cavia porcellus [20] = species: Cavia porcellus; assay: Inhibitory activity against atrial rate in isolated Guinea pig right atrea at 0.1 mg/mL concentration; assay type: functional, Cardiac atrium; method in brief: as §2
Cavia porcellus [21] = species: Cavia porcellus; assay: Inhibitory activity against atrial contractility in isolated Guinea pig right atrea at 0.3 mg/mL concentration; assay type: functional, Cardiac atrium; method in brief: as §2
Rattus norvegicus [22] = assay: Change in arterial blood pressure was measured at 30 mg/kg dose(iv) in anesthetized rats; assay type: functional, Artery; method in brief: as §4
Cavia porcellus [23] = species: Cavia porcellus; assay: Inhibitory activity against atrial rate in isolated Guinea pig right atrea at 0.3 mg/mL concentration; assay type: functional, Cardiac atrium; method in brief: as §2
Rattus norvegicus [24] = assay: Change in arterial blood pressure was measured at 10 mg/kg dose(iv) in anesthetized rats; assay type: functional, Artery; method in brief: as §4
Cavia porcellus [25] = species: Cavia porcellus; assay: Inhibitory activity against atrial contractility in isolated Guinea pig right atrea at 0.03 mg/mL concentration; assay type: functional, Cardiac atrium; method in brief: as §2
Rattus norvegicus [26] = assay: Change in heart rate was measured at 10 mg/kg dose(iv) in anesthetized rats; assay type: functional; method in brief: as §3
Rattus norvegicus [27] = assay: Effect (30 mg/kg, po) on coronary reperfusion-induced arrhythmias was assessed in anesthetized rats.(Intervals of ventricular tachycardia (VT)+ventricular fibrillation (VF) within 600 s.; assay type: functional, Cardiac ventricle; method in brief: as §1
Cavia porcellus [28] = species: Cavia porcellus; assay: Inhibitory activity against atrial rate in isolated Guinea pig right atrea at 0.03 mg/mL concentration; assay type: functional, Cardiac atrium; method in brief: as §2
Rattus norvegicus [29] = assay: Change in heart rate was measured at 30 mg/kg dose(iv) in anesthetized rats; assay type: functional; method in brief: as §3
Rattus norvegicus [30] = assay: Effect (100 mg/kg, po) on coronary reperfusion-induced arrhythmias was assessed in anesthetized rats.(Intervals of ventricular tachycardia (VT)+ventricular fibrillation (VF) within 600 s.; assay type: functional, Cardiac ventricle; method in brief: as §1
Rattus norvegicus [31] = assay: Effect (10 mg/kg, iv) on coronary reperfusion-induced arrhythmias was assessed in anesthetized rats.(Intervals of ventricular tachycardia (VT)+ventricular fibrillation (VF) within 600 s.; assay type: functional, Cardiac ventricle

COc1ccc(CCN(C)CCCC(C#N)(c2ccc(OC)c(OC)c2)C(C)C)cc1OC (configuration not stated) [VERAPAMIL] was tested, and the Efficacy (Rattus norvegicus [1]) was >0.3 mg/kg, the Arrhythmias times (Rattus norvegicus [2]) was 56.7 and the Arrhythmias times (Rattus norvegicus [3]) was 121. For the same molecule, the Inhibition (Cavia porcellus [4]) was 49.9%, the Delta heart rate (Rattus norvegicus [5]) was -70 beats min-1 and the Efficacy (Rattus norvegicus [6]) was 10 mg/kg. It also gave an Inhibition (Cavia porcellus [7]) of 63%, an Inhibition (Cavia porcellus [8]) of 100% and an Inhibition (Cavia porcellus [9]) of 100%. It also gave an inhibition in vivo at 10 mg/kg (Rattus norvegicus [10]) of 87%, an inhibition (Rattus norvegicus [11]) of 37% and an Inhibition (Cavia porcellus [12]) of 37.9%. The Delta blood pressure (Rattus norvegicus [13]) was -46.7 mmHg and the Inhibition (Cavia porcellus [14]) was 77.8%.

Molecule O=C1OC(C(O)CO)C(OCC(=O)c2ccccc2)=C1O (configuration not stated) has an Arrhythmias times (Rattus norvegicus [15]) of 429 and an inhibition (Rattus norvegicus [11]) of 1%.

In the case of CCCCCCCCCCC(=O)COC1=C(O)C(=O)OC1C(O)CO (configuration not stated), the Arrhythmias times (Rattus norvegicus [16]) is reported as 205, the Inhibition (Rattus norvegicus [17]) is reported as 11.1% and the inhibition (Rattus norvegicus [11]) is reported as 88%.

With CCCCCCCCCCCCCCC(=O)COC1=C(O)C(=O)OC1C(O)CO (configuration not stated) the Inhibition (Rattus norvegicus [17]) was 36.8%, the Arrhythmias times (Rattus norvegicus [15]) was 445 and the inhibition (Rattus norvegicus [11]) was 65%.

CCCCCCCCCCCCOC1=C(O)C(=O)OC1C(O)CO (configuration not stated) was tested, and the Inhibition (Rattus norvegicus [17]) was 38.7%, the Arrhythmias times (Rattus norvegicus [18]) was 49 and the inhibition (Rattus norvegicus [11]) was 91%.

With CCCCCCCCCCCCC(=O)COC1=C(O)C(=O)OC1C(O)CO (configuration not stated) the Inhibition (Cavia porcellus [19]) was 30.2%, the Inhibition (Cavia porcellus [20]) was 14.6% and the Inhibition (Cavia porcellus [21]) was 41.3%. For the same molecule, the Efficacy (Rattus norvegicus [1]) was >1 mg/kg, the Delta blood pressure (Rattus norvegicus [22]) was -17.7 mmHg and the Arrhythmias times (Rattus norvegicus [2]) was 378.2. The Inhibition (Cavia porcellus [23]) was 13%, the Delta blood pressure (Rattus norvegicus [24]) was -5 mmHg and the Inhibition (Cavia porcellus [25]) was 25%. For the same molecule, the Efficacy (Rattus norvegicus [6]) was >30 mg/kg, the Arrhythmias times (Rattus norvegicus [16]) was 185 and the Inhibition (Rattus norvegicus [17]) was 6.3%. The Delta heart rate (Rattus norvegicus [26]) was -8.3 beats min-1, the Arrhythmias times (Rattus norvegicus [27]) was 313.3 and the Inhibition (Cavia porcellus [28]) was 12.9%. For the same molecule, the Delta heart rate (Rattus norvegicus [29]) was -35 beats min-1, the inhibition (Rattus norvegicus [11]) was 85% and the Arrhythmias times (Rattus norvegicus [30]) was 85.4.

Molecule CCCCCCCCCCCC1OCC(C2OC(=O)C(O)=C2OCC(C)=O)O1 (configuration not stated) has an Arrhythmias times (Rattus norvegicus [31]) of 478 and an inhibition (Rattus norvegicus [11]) of 44%.

CCCCCCCCCCCCCCCCCCOC1=C(O)C(=O)OC1C(O)CO (configuration not stated) showed an Inhibition (Rattus norvegicus [17]) of 53.3%, an Arrhythmias times (Rattus norvegicus [15]) of 447 and an inhibition (Rattus norvegicus [11]) of 45%.

Work on CCCCCCCCCCOC1=C(O)C(=O)OC1C(O)CO (configuration not stated) yielded an Arrhythmias times (Rattus norvegicus [16]) of 291, an Inhibition (Rattus norvegicus [17]) of 15.9% and an Arrhythmias times (Rattus norvegicus [27]) of 283.6. For the same molecule, the inhibition (Rattus norvegicus [11]) was 93%.
